Data on twelve molecules can be found in ChEMBL document CHEMBL1687902, “Discovery of potent inhibitors of soluble epoxide hydrolase by combinatorial library design and structure-based virtual screening” (J Med Chem, 2011).

As usually defined, the pIC50 is the IC50 on a negative log10 scale, so that one unit is a factor of ten.

pIC50: −log10 of the molar value.

The nature of series [1]: Inhibition of chimeric mouse-human sEH assessed as 6,8-difluoro-4-methylumbelliferyl trans-2,3-epoxy-3-phenylpropylcarbonate hydrolysis preincubated for 10 mins before addition of substrate by fluorometric assay.
Series [2] is described as follows: Metabolic stability in human liver microsomes assessed as compound remaining after 30 mins. Type of series: ADME, Microsome. The following applies: read-out: Stability. An outline of the steps:
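Pooled human liver microsomes, compound at 1 μM in 100 mM phosphate buffer pH 7.4. NADP+ regenerating system (1 mM NADP+, 5 mM isocitric acid, 1 U/mL isocitric dehydrogenase) with 1 mM MgCl2. Read-out is percent parent remaining after 30 min incubation.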
(In general: Liver microsomes are vesicles of endoplasmic reticulum, rich in cytochrome P450 enzymes.)

Series [3] deals with soluble epoxide hydrolase (Chlorocebus aethiops). The experiment in a line: Inhibition of native sEH in african green monkey COS7 cells assessed as 11,12-epoxyeicosatrienoic acid hydrolysis preincubated for 1 hr before substrate addition measured after 2 hrs by LC/MS/MS. The following applies: cos-7.

For the molecule `CC(=O)c1ccc(N2CCC(CC(=O)Nc3nc4c(C)cccc4o3)CC2)cc1`, the negative-log IC50 (pIC50) in series [1] was 6.96.
With `CC(C)(C)OC(=O)N1CCC(CC(=O)Nc2nc3ccccc3o2)CC1`, the negative logarithm of the IC50 (pIC50) was 7.03 in series [1] and 7.99 in series [3]. Besides, the remaining at 0.5 h in series [2] was determined as 83%.
As to `CC(C)(C)OC(=O)N1CCC(CC(=O)Nc2nc3cc(Cl)ccc3o2)CC1`, the pIC50 in series [1] is 8.16; in series [3] it was 8.81. In addition, the remaining at 0.5 h in series [2] was 43%.
As for `Cc1ccc2oc(NC(=O)CC3CCN(C(=O)OC(C)(C)C)CC3)nc2c1`, the pIC50 was 7.94 in series [1] and 9.31 in series [3]. In series [2], the remaining at 0.5 h turned out to be 6%.
On to `Cc1cc(C)c2oc(NC(=O)CC3CCN(C(=O)OC(C)(C)C)CC3)nc2c1`, for which the pIC50 is 7.14 in series [1] and 8.36 in series [3]. Besides, the remaining at 0.5 h in series [2] was 22%.
Consider `Cc1cccc2oc(NC(=O)CC3CCN(C(=O)OC(C)(C)C)CC3)nc12`, for which, in series [1], the pIC50 is 6.57.
Take `Cc1ccc2nc(NC(=O)CC3CCN(C(=O)OC(C)(C)C)CC3)oc2c1`: the pIC50 in series [1] was 6.69.
For `CC(=O)c1ccc(N2CCC(CC(=O)Nc3nc4ccccc4o3)CC2)cc1`, the pIC50 in series [1] was 7.71; in series [3], 7.66. Further, the remaining at 0.5 h in series [2] turned out to be 62%.
On to `CC(=O)c1ccc(N2CCC(CC(=O)Nc3nc4cc(Cl)ccc4o3)CC2)cc1`, for which the pIC50 is 8.45 in series [1] and 8.33 in series [3]. In addition, the remaining at 0.5 h in series [2] was found to be 45%.
`CC(=O)c1ccc(N2CCC(CC(=O)Nc3nc4cc(C)ccc4o3)CC2)cc1`: the pIC50 in series [1] was 8.44; in series [3] it was 8.24. In series [2], the remaining at 0.5 h amounted to 53%.
`CC(=O)c1ccc(N2CCC(CC(=O)Nc3nc4cc(C)cc(C)c4o3)CC2)cc1`: the pIC50 is 7.33 in series [1] and 8.85 in series [3]. The remaining at 0.5 h in series [2] is 22%.
Turning to `CC(=O)c1ccc(N2CCC(CC(=O)Nc3nc4ccc(C)cc4o3)CC2)cc1`, the pIC50 in series [1] is 6.74.
